proCasp7 act – activates human procaspase-7, counter-screen for procaspase-3 activators | P55210 | recombinant procaspase-7, Ac-DEVD-pNA absorbance 405 nm; D23A/D198A/D206A triple mutant, cannot self-cleave; scale: DMSO 0, 5 µM enzyme 100 | activation, % at 8.5 µM | actives 0.093% (n = 330,000) | AID 463210;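 active = percent activation above the screen-wide mean plus 3 SD, cut at about 25% in these data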
Target sequence (P55210 whole entry D23A/D198A/D206A): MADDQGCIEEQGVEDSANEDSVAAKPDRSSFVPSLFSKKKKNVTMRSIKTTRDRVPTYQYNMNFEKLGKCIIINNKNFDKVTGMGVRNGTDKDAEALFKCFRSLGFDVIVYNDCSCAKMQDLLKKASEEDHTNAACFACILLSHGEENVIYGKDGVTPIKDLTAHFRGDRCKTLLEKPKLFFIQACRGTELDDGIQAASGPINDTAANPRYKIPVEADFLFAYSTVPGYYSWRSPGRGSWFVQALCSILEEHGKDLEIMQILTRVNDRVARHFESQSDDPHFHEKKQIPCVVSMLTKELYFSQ
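Material: Procaspase-7 triple mutant (PC-7 D3A) | Quantity: 2 µM procaspase-7 mutant as dispensed | Reagent: DEVD-pNA substrate | Times: 1 h preincubation, 2 h reaction | Technique: 405 nm absorbance of p-nitroaniline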
NR3A LBD binder – NR3A (human) ligand-binding domain modulation | NR3A LBD differential scanning fluorimetry, Tm shift; 0% = protein alone, 100% = glycine-bound protein | Tm shift relative to glycine control, % at 25 µM | actives 2.5% (n = 340,000) | AID 1259313;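 active = melting temperature shift of at least 10% of the positive control shift, at one fixed dose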
MPTP block – blocks calcium-induced mitochondrial swelling; isolated mouse mitochondria, Ca2+ swelling absorbance, 30 min; inhibition, % at 10 µM; actives 1.4% (n = 360,000); AID 602449;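 active = inhibition of 50% or more, scaled per plate between neutral and stimulator controls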;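 also: 0% = DMSO wells given calcium and 100% = 1 mM EGTA wells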
aDG glyco act – alpha-DG glycosylation activation | actives 0.22% (n = 360,000) | activation, % at 10 µM | Pro5-aDG cells, alpha-DG glycosylation AlphaScreen (IIH6); 0% Pro5, 100% B10-LARGE cell signal;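 active = activation of at least 8% versus controls, or a plate z-score of at least 8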;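 also: Pro5 are CHO cells carrying HIG-tagged alpha-DG that lacks glycosylation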
procasp3 activ – procaspase-3 (human) activation | P42574 | recombinant procaspase-3 D3A, Ac-DEVD-pNA absorbance 405 nm | activation, % at 8.5 µM | actives 0.11% (n = 330,000);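 active = activation above the mean of all tested compounds plus 3 SD, cut at about 21% in these data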;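 also: 0% = DMSO alone and 100% = DMSO wells spiked with extra 5 µM PC-3 D3A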
Target sequence (P42574 whole entry D9A/D28A/D175A): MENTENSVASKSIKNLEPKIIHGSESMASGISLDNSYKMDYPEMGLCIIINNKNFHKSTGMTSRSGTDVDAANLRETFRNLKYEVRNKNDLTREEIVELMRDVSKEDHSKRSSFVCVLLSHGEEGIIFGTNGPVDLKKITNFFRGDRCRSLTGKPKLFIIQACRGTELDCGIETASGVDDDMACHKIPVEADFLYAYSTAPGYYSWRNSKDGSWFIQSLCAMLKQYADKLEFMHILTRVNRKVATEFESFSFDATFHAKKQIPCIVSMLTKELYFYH
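System: Procaspase-3 D3A mutant. Medium: Zinc-free 300 mM NaCl, 50 mM HEPES, 0.01% Triton X-100. Schedule: 1 h preincubation plus 2 h reaction at 25 °C. Measured by: 405 nm absorbance of p-nitroaniline, reads at 0 and 120 min. Read-out: percent activation relative to control range.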
* = called active by the depositor; · = no result shown. Rows were chosen to be rich in hits. Some 3.7% of all compounds tested hit in one or more screens of this group.

SMILES | proCasp7 act | NR3A LBD binder | MPTP block | aDG glyco act | procasp3 activ
Cc1cc(C(=O)COC(=O)CC(NC(N)=O)c2ccc(Cl)cc2)c(C)n1C (configuration not stated) | 5 | 0 | -1 | 0 | 9
COc1ccc(NC(=O)C2CCC(=O)N2C(=O)OCc2ccccc2)cc1 (configuration not stated) | 4 | 11* | 0 | 0 | 6
Cc1cc(O)c(-c2cc(C(=O)NCc3ccc4c(c3)OCO4)[nH]n2)cc1C | -12 | -2 | 8 | 0 | -1
COc1cc(C2CC(=O)c3c(ccc4ccccc34)N2)ccc1O (configuration not stated) | 6 | -2 | -1 | 0 | 10
O=C(O)CCC(=O)N1N=C(c2ccco2)CC1c1cccs1 (configuration not stated) | -22 | -3 | 0 | 0 | 1
COCCN1C(=O)CN(S(C)(=O)=O)CC1(C)C(=O)NCc1ccccc1 (configuration not stated) | · | · | 0 | 0 | ·
Nc1cc2nsnc2cc1Br | -33 | -1 | -4 | 6.6* | -20
Nc1[nH]n(-c2ccccc2)c(=O)c1N=Nc1ccccc1[N+](=O)[O-] | 6 | 21* | -1 | -1 | 10
CC(C)CN(C(=O)COc1ccccc1C(=O)NCc1ccccc1)C1CCS(=O)(=O)C1 (configuration not stated) | · | · | 0 | 0 | ·
COC(=O)[C@@]1(Cc2ccccc2)[C@H]2C(=O)N(C)C(=O)[C@H]2[C@H]2CN=C(SCc3ccc(C)cc3)N21 | -11 | 2 | 0 | 0 | -1
S=C(NCc1ccc2c(c1)OCO2)Nc1ccc(-c2nc3ccccc3[nH]2)cc1 | -12 | 26* | 3 | 2 | -5
COc1cc(NC(=O)c2ccc(N)nc2)cc(C(=O)Nc2cccc(C(F)(F)F)c2)c1 | -5 | 30* | 0 | 0 | 4
Cc1ccc(NS(=O)(=O)c2cc(C(=O)NCCSc3ccc(C)cc3)ccc2C)cc1 | -1 | 13* | 35 | 0 | 4
CCONc1ncnc2nonc12 | 1 | 1 | -1 | 0 | -2
COc1ccc(C(=O)C(=NNc2ccccc2)c2ccc(OC)cc2)cc1 | · | 13* | 2 | -1 | ·
COc1cc(NCCCn2ccc(NC(=O)OCc3ccccc3)nc2=O)cc(OC)c1OC | · | 17* | -1 | 1 | ·
CC(=O)Nc1cccc(-c2ccnc3c2CC(C(=O)NCc2ccco2)O3)c1 (configuration not stated) | · | · | 0 | 0 | ·
Cc1cc(C(=O)COC(=O)C2=COCCO2)c(C)n1-c1ccccc1 | 2 | -3 | -1 | 0 | -2
OCCCNc1ncnc2sc(-c3ccccc3)cc12 | 2 | -1 | 1 | 0 | -2
CN(C(=O)c1cccc(NC(=O)Cc2ccc(NC(=O)C3CCCN(S(=O)(=O)c4cccc([N+](=O)[O-])c4)C3)cc2)c1)C1CCC1 (configuration not stated) | · | 11* | 1 | 0 | ·
O=C(Nc1ccc(Br)cc1F)c1ccc2c(c1)N(Cc1ccccc1)C(=O)CS2=O (configuration not stated) | -4 | 14* | 0 | 0 | 8
Cc1nc(C(F)(F)F)ccc1C(=O)N1CCC1(C)C(=O)Nc1ccc2c(c1)OCO2 (configuration not stated) | · | · | 1 | 0 | ·
Cc1ccc(Nc2nc(C)cs2)cc1 | -5 | 26* | 0 | 0 | 4
CCn1c2ccccc2c2cc(NC(=O)c3cccc([N+](=O)[O-])c3)ccc21 | 3 | 17* | 3 | 0 | 6
COc1cccc(S(=O)(=O)NC2CCN(C#N)C2)c1 (configuration not stated) | -5 | 0 | -2 | 0 | 6
SMILES | proCasp7 act | NR3A LBD binder | MPTP block | aDG glyco act | procasp3 activ
COc1ccc(OC)c(CN2CCN(C(=O)c3ccc(S(=O)(=O)N4CCCCCC4)cc3)CC2)c1 | · | · | -1 | 0 | ·
O=C(CSc1nc(-c2ccc(F)cc2)cc(C(F)(F)F)n1)NCc1cccs1 | -6 | 2 | 1 | 0 | 8
CCc1cc2c(=O)n(CC(C)C)cnc2s1 | 5 | 18* | 0 | 0 | 4
Cc1ccc2c(c1)N(CCC(=O)NCc1ccccn1)C(=O)CO2 | 15 | 42* | 0 | 0 | 8
CCOC(=O)C1(C)C(=O)CC2c3nc4ccccc4cc3CN2C1=O (configuration not stated) | · | · | 0 | 0 | ·
COc1cc2nc(SCc3ccc(Cl)cc3Cl)n(Cc3cccs3)c(=N)c2cc1OC | 3 | 22* | 9 | 0 | 5
Cc1occc1C(=O)N/N=C/c1ccc(OCc2ccccc2)cc1 | 4 | 35* | -2 | 0 | -10
COc1ccc(/C=N/OC(=O)Nc2ccc(Cl)cc2)c(OC)c1 | 8 | 10* | 25 | 0 | -5
Cc1[nH]c2ccccc2c1/C=N/NC(=O)c1cc(-c2ccccc2)n[nH]1 | 4 | 19* | -4 | 0 | -5
CC(C)(O)CNC(=O)Nc1ccc(Cl)c(Cl)c1 | -2 | 1 | 15 | 0 | -6
COCCNC(=O)C1(C)CCCN(CCSc2ccccc2)C1 (configuration not stated) | · | · | -1 | 0 | ·
CCOc1ccc(-c2nnc3ccc(SCC(=O)Nc4nc5ccc(C)cc5s4)nn23)cc1 | -103 | 22* | 2 | 1 | -7
CCOc1cc(C(=O)O)cc(Cl)c1OC | -2 | 21* | -2 | 0 | 3
O=C(Nc1cccc(C(F)(F)F)c1)NC1CCN(S(=O)(=O)c2ccc(F)cc2)CC1 | -2 | 19* | 30 | 2 | -2
Cc1cc(C)c(NC(=O)CN(C)C(=O)CCN2C(=O)C3CCCCC3C2=O)c(C)c1 (configuration not stated) | · | · | 0 | 0 | ·
CC(=O)Nc1ccc(C(=O)Nc2cc(C(F)(F)F)ccc2-n2cnc3ccccc32)cc1 | -7 | -3 | -4 | 0 | 2
COc1ccccc1NS(=O)(=O)c1cccc(NC(=O)c2nc3nc(C)cc(C)n3n2)c1 | 2 | -1 | 2 | 0 | -6
O=C(Nc1ccc(NC(=O)c2cccnc2Cl)cc1)c1cccc(Cl)c1 | 2 | 22* | 0 | 0 | 0
COC(=O)c1ccc(NC(=S)Nc2ccc(O)cc2)cc1 | -23 | 20* | 2 | 0 | -12
O=C(O)c1cc(N2CCCC2)ccn1 | · | -1 | -1 | 0 | ·
O=C(Nc1ccc(/C=C/c2nc3ccccc3o2)cc1)c1c(F)cccc1F | 15 | 20* | 2 | 0 | -6
O=C(O)c1cccc(-c2ccc(/C=N/Nc3ccc([N+](=O)[O-])cc3)o2)c1 | -3 | 12* | 9 | 0 | -12
Cc1ccc(-c2csc(-c3c[nH]c4ccccc34)n2)c(C)c1 | 9 | 24* | 4 | 0 | 2
Cc1ccc(-c2cc(C(=O)N/N=C/c3c[nH]c4ccccc34)n[nH]2)o1 | 17 | 28* | 0 | 0 | -3
CCCCCc1cc(=O)c2ccccc2o1 | -3 | 53* | 0 | 0 | 11
CCOC(=O)/C(C(=O)Nc1ccccc1Br)=C1/NC(C)(C)Cc2ccccc21 | 8 | 13* | 1 | 0 | 1
O=C(Nc1ccccc1OC(F)F)c1ccccc1 | 4 | 0 | 0 | 0 | 2
